Assay results as given in ChEMBL document CHEMBL1155242, “Radiolabeled 5-iodo-3'-O-(17beta-succinyl-5alpha-androstan-3-one)-2'-deoxyuridine and its 5'-monophosphate for imaging and therapy of androgen receptor-positive cancers: synthesis and biological evaluation” (J Med Chem, 2009).

Assays:
Lung = experiment: Biodistribution in lung of athymic NCr mouse xenografted with human OVCAR-3 cells assessed per gram of tissue at an average 39.5 uCi/dose, ip administered 9 days after tumor implantation as six fractionated doses every 4 days measured after 2 weeks of last dose by gamma counting; format: ADME, organism-based; settings: in vivo, 336 h
Summary of the method: (§1)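 OVCAR-3-bearing and healthy athymic mice given fractionated ip doses on the six-dose every-4-days schedule; tissues, tumor and lavaged cells γ-counted at necropsy, %ID/g; DNA-bound 125I in cells measured as cpm/cell.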

[1] = molecular target: T1, Sex hormone-binding globulin (Oryctolagus cuniculus, UniProt P15196); experiment: Binding affinity to rabbit sex hormone binding globulin at 20 uCi after 60 mins by reversed phase HPLC analysis; format: ADME; settings: 1 h
T1 sequence (P15196 whole entry): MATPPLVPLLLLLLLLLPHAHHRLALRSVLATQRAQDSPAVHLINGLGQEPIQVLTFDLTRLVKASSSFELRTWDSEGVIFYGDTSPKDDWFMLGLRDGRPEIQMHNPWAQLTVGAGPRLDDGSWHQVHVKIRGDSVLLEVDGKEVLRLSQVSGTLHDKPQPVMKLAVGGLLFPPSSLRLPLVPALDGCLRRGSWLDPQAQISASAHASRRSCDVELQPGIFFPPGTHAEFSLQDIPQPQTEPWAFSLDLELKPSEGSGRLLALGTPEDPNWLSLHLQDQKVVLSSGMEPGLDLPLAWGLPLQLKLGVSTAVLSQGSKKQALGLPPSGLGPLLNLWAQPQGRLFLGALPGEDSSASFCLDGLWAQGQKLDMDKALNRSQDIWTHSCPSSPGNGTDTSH

Blood = experiment: Biodistribution in blood of athymic NCr mouse xenografted with human OVCAR-3 cells assessed per gram of tissue at 0.25 mCi, ip administered 31 days after tumor implantation as single bolus dose measured 55 days after implantation by gamma counting in presence of SHBG; format: ADME, organism-based; settings: in vivo
Summary of the method: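 Mice given one ip bolus of 0.25 mCi co-injected with SHBG; blood, tumor cells, solid tumors and normal tissues taken at necropsy and counted; %ID/g decay-corrected.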

[2] = Biodistribution in uterus of athymic NCr mouse xenografted with human OVCAR-3 cells assessed per gram of tissue at an average 39.5 uCi/dose, ip administered 9 days after tumor implantation as six fractionated doses every 4 days measured after 2 weeks of last dose by gamma counting; format: ADME, organism-based; settings: in vivo, 336 h; summary of the method: as §1
OVCAR-3 [3] = experiment: Cellular uptake in human OVCAR-3 cells expressing androgen receptor assessed as ratio of [125I]UdR to thymidine incorporation in DNA at 1.75 uCi/mL after 24 hrs by gamma counting; format: ADME, cell-based; settings: ovcar-3, 24 h
Summary of the method: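 OVCAR-3 cells treated with the radioligand; fraction of DNA thymidine replaced by 125IUdR determined after 24 h.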

[4] = Biodistribution in small intestine of athymic NCr mouse xenografted with human OVCAR-3 cells assessed per gram of tissue at an average 39.5 uCi/dose, ip administered 9 days after tumor implantation as six fractionated doses every 4 days measured after 2 weeks of last dose by gamma counting; format: ADME, organism-based; settings: in vivo, 336 h; summary of the method: as §1
[5] = Stability in mouse serum assessed as intact compound remaining at 20 uCi after 40 mins by size-exclusion HPLC analysis; format: ADME, cell-free; settings: read-out: Stability
Summary of the method: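 The compound was incubated in mouse serum, which lacks circulating SHBG. Aliquots were analysed on size-exclusion HPLC (TSK3000; phosphate/Na2SO4 buffer, pH 6.8, then an acetonitrile gradient). Extracts were analysed by C18 reversed-phase HPLC to measure intact compound remaining over time.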

Kidney = experiment: Biodistribution in kidney of athymic NCr mouse xenografted with human OVCAR-3 cells assessed per gram of tissue at an average 39.5 uCi/dose, ip administered 9 days after tumor implantation as six fractionated doses every 4 days measured after 2 weeks of last dose by gamma counting; format: ADME, organism-based; settings: in vivo, 336 h; summary of the method: as §1
[6] = molecular target: T1, Sex hormone-binding globulin; experiment: Binding affinity to rabbit sex hormone binding globulin at 20 uCi after 60 mins by size-exclusion HPLC analysis; format: ADME; settings: 1 h
Summary of the method: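 Radioligand incubated 60 min with purified human SHBG or with human, rabbit or mouse serum. Size-exclusion HPLC (TSK3000): 0.1 M potassium phosphate/0.1 M Na2SO4 1:1 pH 6.8 for 20 min, then 0–40% CH3CN over 20 min, held 30 min, 0.7 mL/min.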

[7] = Ratio of drug level in tumor to spleen in athymic NCr mouse xenografted with human OVCAR-3 cells at 180 uCi, ip administered 9 days after tumor implantation as six fractionated doses every 4 days measured after 24 hrs by gamma counting; format: ADME, organism-based; settings: in vivo
[8] = Biodistribution in uterus of athymic NCr mouse xenografted with human OVCAR-3 cells assessed per gram of tissue at 1.12 uCi, ip after 72 hrs by gamma counting; format: ADME, organism-based; settings: in vivo
[9] = Ratio of drug level in tumor to kidney in athymic NCr mouse xenografted with human OVCAR-3 cells at 180 uCi, ip administered 9 days after tumor implantation as six fractionated doses every 4 days measured after 48 hrs by gamma counting; format: ADME, organism-based; settings: in vivo
[10] = Chemical stability in phosphate buffer saline at 0.85 uCi after 1265 mins by HPLC analysis; format: physicochemical
[11] = Stability in human OVCAR-3 cells expressing androgen receptor assessed as assessed as compound degradation at 0.01 to 5 uCi/mL up to 24 hrs by silica gel instant thin layer chromatography; format: ADME, cell-based; settings: read-out: Activity
LNCaP = experiment: Cellular uptake in single-cell suspension of nonproliferating human LNCAP cells expressing androgen receptor at 0.03 uCi/mL up to 2 hrs by gamma counting; format: ADME, cell-based; settings: TDE = time-dependent effect
Summary of the method: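 Low-passage LNCaP held as single-cell suspension (non-proliferating) in RPMI-1640 with radioligand at 0.03 or 0.37 μCi/mL; whole-cell and nuclear radioactivity measured over time.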

[12] = Ratio of drug level in tumor to kidney in athymic NCr mouse xenografted with human OVCAR-3 cells at 180 uCi, ip administered 9 days after tumor implantation as six fractionated doses every 4 days measured after 72 hrs by gamma counting; format: ADME, organism-based; settings: in vivo
[13] = molecular target: T1, Sex hormone-binding globulin; experiment: Binding affinity to rabbit sex hormone binding globulin at 10 to 20 uCi/mL after 60 mins by reversed phase HPLC analysis; format: ADME; settings: 1 h
[14] = Clearance in peritoneum of athymic NCr mouse xenografted with human OVCAR-3 cells assessed as half life at 1.12 uCi, ip by gamma counting; format: ADME, organism-based; settings: in vivo
Summary of the method: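 Peritoneal clearance measured in athymic NCr-nu/nu mice bearing intraperitoneal NIH:OVCAR-3 xenografts after an ip dose of the 125I compound. The peritoneal cavity was lavaged, and 125I was counted in the lavage and in the recovered tumor cells. Half-lives were estimated from the clearance curves.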

OVCAR-3 [15] = experiment: Cytotoxicity against human OVCAR-3 cells expressing androgen receptor at 5 uCi/mL after 24 hrs; format: functional
[16] = Stability in rabbit serum assessed as half life at 10 to 20 uCi/mL by size-exclusion HPLC analysis; format: ADME, cell-free, Oryctolagus cuniculus
Summary of the method: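 The compound was incubated with rabbit or human serum at ambient temperature, and aliquots were taken at 1, 5 and 24 h. Aliquots were run on size-exclusion HPLC (TSK3000; 0.1 M potassium phosphate/0.1 M Na2SO4, pH 6.8, then an acetonitrile gradient). Extracts were run on C18 reversed-phase HPLC (water/acetonitrile with 0.07% TFA). Half-lives came from a monoexponential fit.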

SMILES	Drug uptake (Lung)	Activity [1]	Drug uptake (Blood)	Drug uptake [2]	Ratio (OVCAR-3 [3])	Drug uptake [4]	remaining at 40 min, 20 uCi [5]	Drug uptake (Kidney)	Activity [6]	Ratio [7]	Drug uptake [8]	Ratio [9]	Stability [10]	metabolised at 24 h [11]	Drug uptake (LNCaP)	Ratio [12]	Activity [13]	t1/2 [14]	Activity (OVCAR-3 [15])	t1/2 [16]
C[C@]12CCC(=O)C[C@@H]1CC[C@@H]1[C@@H]2CC[C@]2(C)[C@@H](OC(=O)CCC(=O)O[C@H]3C[C@H](n4cc([125I])c(=O)[nH]c4=O)O[C@@H]3COP(=O)(O)O)CC[C@@H]12	0.008 %ID	Active	0.057 %ID	0.027 %ID	0.002	0.011 %ID	60%	0.013 %ID	Active											
C[C@]12CCC(=O)C[C@@H]1CC[C@@H]1[C@@H]2CC[C@]2(C)[C@@H](OC(=O)CCC(=O)O[C@H]3C[C@H](n4cc([125I])c(=O)[nH]c4=O)O[C@@H]3CO)CC[C@@H]12										27.4	1 %ID	61.8	Stable	1.1%	tde	31.9	Active	26 h	20%	5.7 h
